ChEMBL document CHEMBL1828575, “Design, synthesis and antiproliferative activities of biarylolefins based on polyhydroxylated and carbohydrate scaffolds” (Eur J Med Chem, 2011)

Experiments:
Assay type in all cases: functional
NCI-H23 = assay: Cytotoxicity against human NCI-H23 cells assessed as cellular growth at 10 uM after 48 hrs by SRB assay
Method in brief: (§1)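 NCI-60 panel lines grown in RPMI 1640 with 5% FBS and 2 mM L-glutamine. Plated at 5000–40,000 cells/well and preincubated 24 h at 37 °C, 5% CO₂, with time-zero plates fixed in TCA. Compounds, dissolved in DMSO and diluted in medium, were applied for 48 h. Cells were TCA-fixed (10% final for adherent, 16% for suspension) and stained with 0.4% SRB in 1% acetic acid. Dye was solubilised in 10 mM Tris base and read at 515 nm; growth was expressed as a percentage of untreated control.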

MOLT-4 [1] = assay: Cytotoxicity against human MOLT4 cells assessed as cellular growth at 10 uM after 48 hrs by SRB assay; method in brief: as §1
A549 [2] = assay: Cytotoxicity against human A549 cells assessed as cellular growth at 10 uM after 48 hrs by SRB assay
Method in brief: (§2)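 NCI60 single-dose screen of cells in RPMI 1640 with 5% FBS and 2 mM L-glutamine, preincubated 24 h at 37 °C, 5% CO₂. Cells were then exposed 48 h to compound added from DMSO stock. TCA-fixed, stained with 0.4% SRB in 1% acetic acid, dye solubilised in 10 mM Tris base and read at 515 nm. Growth is given as percent of untreated control.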

HCT-15 = assay: Cytotoxicity against human HCT15 cells assessed as cellular growth at 10 uM after 48 hrs by SRB assay; method in brief: as §2
EKVX [3] = assay: Cytotoxicity against human EKVX cells assessed as cellular growth at 10 uM after 48 hrs by SRB assay; method in brief: as §2
OVCAR-5 = assay: Cytotoxicity against human OVCAR5 cells assessed as cellular growth at 10 uM after 48 hrs by SRB assay; method in brief: as §1
CAKI-1 = assay: Cytotoxicity against human Caki1 cells assessed as cellular growth at 10 uM after 48 hrs by SRB assay; method in brief: as §2
BT-549 = assay: Cytotoxicity against human BT549 cells assessed as cellular growth at 10 uM after 48 hrs by SRB assay; method in brief: as §2
MDA-MB-468 = assay: Cytotoxicity against human MDA-MB-468 cells assessed as cellular growth at 10 uM after 48 hrs by SRB assay; method in brief: as §1
HOP-92 = assay: Antitumor activity against human HOP92 cells after 48 hrs by SRB assay; conditions: HOP-92, 48 h
Method in brief: (§3)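 NCI60 panel in RPMI 1640 with 5% FBS and 2 mM L-glutamine. Cells were plated at 5000–40,000/well by doubling time, held 24 h, then time-zero plates were TCA-fixed. Five concentrations (10-fold or half-log dilutions of DMSO stocks) were applied for 48 h at 37 °C, 5% CO2. Cells were fixed with cold TCA (10% final adherent, 16% suspension) and stained with 0.4% SRB. Bound dye was dissolved in 10 mM Tris and read at 515 nm. GI50, TGI and LC50 were calculated per line.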

NCI-H522 = assay: Antitumor activity against human NCI-H522 cells after 48 hrs by SRB assay; conditions: NCI-H522, 48 h; method in brief: as §3
SF-539 = assay: Antitumor activity against human SF539 cells after 48 hrs by SRB assay; conditions: SF-539, 48 h
Method in brief: (§4)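 NCI60 panel cells grown in RPMI 1640 with 5% FBS and 2 mM L-glutamine, plated at 5000–40,000 cells/well and preincubated 24 h at 37 °C, 5% CO₂. Compound was added from DMSO at five concentrations, 10-fold or 1/2 log dilutions, then incubated 48 h.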

SNB-19 = assay: Antitumor activity against human SNB19 cells after 48 hrs by SRB assay; conditions: SNB-19, 48 h; method in brief: as §4
U-251 = assay: Antitumor activity against human U251 cells after 48 hrs by SRB assay; conditions: U-251, 48 h; method in brief: as §4
SK-MEL-2 = assay: Antitumor activity against human SK-MEL-2 cells after 48 hrs by SRB assay; conditions: SK-MEL-2, 48 h; method in brief: as §4
MCF7 = assay: Antitumor activity against human MCF7 cells after 48 hrs by SRB assay; conditions: MCF7, 48 h; method in brief: as §3
DU-145 = assay: Antitumor activity against human DU145 cells after 48 hrs by SRB assay; conditions: DU-145, 48 h; method in brief: as §3
IGROV-1 = assay: Antitumor activity against human IGROV1 cells after 48 hrs by SRB assay; conditions: IGROV-1, 48 h; method in brief: as §3
EKVX [4] = assay: Antitumor activity against human EKVX cells after 48 hrs by SRB assay; method in brief: as §3
A549 [5] = assay: Antitumor activity against human A549 cells after 48 hrs by SRB assay; conditions: A549, 48 h; method in brief: as §3
RPMI-8226 = assay: Antitumor activity against human RPMI8226 cells after 48 hrs by SRB assay; conditions: RPMI-8226, 48 h; method in brief: as §3
MOLT-4 [6] = assay: Antitumor activity against human MOLT4 cells after 48 hrs by SRB assay; conditions: MOLT-4, 48 h; method in brief: as §3
K562 = assay: Antitumor activity against human K562 cells after 48 hrs by SRB assay; conditions: K562, 48 h; method in brief: as §3
[7] = read-out: LC50 (the source's name)
[8] = read-out: pLC50 (the source's name) (converted)

COc1ccc(/C(=C2\O[C@@H]([C@H]3COC(C)(C)O3)[C@H]3OC(C)(C)O[C@@H]23)c2cc(OC)c(OC)c(OC)c2)cc1O
Activity (NCI-H23): 81.18%
Activity (MOLT-4 [1]): 60.46%
Activity (A549 [2]): 80.05%
Activity (HCT-15): 32.51%
Activity (EKVX [3]): 100.52%
Activity (OVCAR-5): 92.89%
Activity (CAKI-1): 110.64%
Activity (BT-549): 67.52%
Activity (MDA-MB-468): 112.6%
GI50 (HOP-92): 4 µM
TGI (HOP-92): 38.3 µM
CC50 (HOP-92; [7]): > 100 µM
GI50 (NCI-H522): 2.95 µM
TGI (NCI-H522): 7.54 µM
CC50 (NCI-H522; [7]): 85.6 µM
GI50 (SF-539): 3.15 µM
TGI (SF-539): 8.75 µM
CC50 (SF-539; [7]): 86 µM
GI50 (SNB-19): 2.49 µM
TGI (SNB-19): 6.08 µM
CC50 (SNB-19; [7]): > 100 µM
GI50 (U-251): 3.12 µM
TGI (U-251): 11.8 µM
CC50 (U-251; [7]): > 100 µM
GI50 (SK-MEL-2): 1.53 µM
TGI (SK-MEL-2): 4.12 µM
CC50 (SK-MEL-2; [7]): 24.1 µM
GI50 (MCF7; read-out: GI50): 1.23 µM
CC50 (MCF7; [7]): > 100 µM
TGI (MCF7; read-out: TGI): > 100 µM
GI50 (MCF7; read-out: pGI50 (converted)): 12.3 µM
CC50 (MCF7; [8]): > 100 µM
TGI (MCF7; read-out: pTGI (converted)): > 100 µM
GI50 (DU-145; read-out: GI50): 3.93 µM
CC50 (DU-145; [7]): > 100 µM
TGI (DU-145; read-out: TGI): > 100 µM
GI50 (DU-145; read-out: pGI50 (converted)): 3.89 µM
CC50 (DU-145; [8]): > 100 µM
TGI (DU-145; read-out: pTGI (converted)): > 100 µM
GI50 (IGROV-1; read-out: GI50): 45.1 µM
CC50 (IGROV-1; [7]): > 100 µM
TGI (IGROV-1; read-out: TGI): > 100 µM
GI50 (IGROV-1; read-out: pGI50 (converted)): 44.7 µM
CC50 (IGROV-1; [8]): > 100 µM
TGI (IGROV-1; read-out: pTGI): > 100 µM
GI50 (EKVX [4]; read-out: GI50): 37.4 µM
CC50 (EKVX [4]; [7]): > 100 µM
TGI (EKVX [4]; read-out: TGI): > 100 µM
GI50 (EKVX [4]; read-out: pGI50 (converted)): 37.2 µM
CC50 (EKVX [4]; [8]): > 100 µM
TGI (EKVX [4]; read-out: pTGI): > 100 µM
GI50 (A549 [5]; read-out: GI50): 22.7 µM
CC50 (A549 [5]; [7]): > 100 µM
TGI (A549 [5]; read-out: TGI): > 100 µM
GI50 (A549 [5]; read-out: pGI50 (converted)): 22.9 µM
CC50 (A549 [5]; [8]): > 100 µM
TGI (A549 [5]; read-out: pTGI (converted)): > 100 µM
LC50 (concentration killing 50% of starting cells) (RPMI-8226): > 100 µM
GI50 (RPMI-8226; read-out: GI50): 4.82 µM
TGI (RPMI-8226; read-out: TGI): 34 µM
GI50 (RPMI-8226; read-out: pGI50 (converted)): 4.79 µM
CC50 (RPMI-8226; [8]): > 100 µM
TGI (RPMI-8226; read-out: pTGI (converted)): 33.9 µM
LC50 (concentration killing 50% of cells) (MOLT-4 [6]): > 100 µM
GI50 (MOLT-4 [6]; read-out: GI50): 24.2 µM
TGI (MOLT-4 [6]; read-out: TGI): > 100 µM
GI50 (MOLT-4 [6]; read-out: pGI50 (converted)): 24 µM
CC50 (MOLT-4 [6]; [8]): > 100 µM
TGI (MOLT-4 [6]; read-out: pTGI): > 100 µM
GI50 (K562; read-out: GI50): 6.28 µM
CC50 (K562; [7]): > 100 µM
TGI (K562; read-out: TGI): > 100 µM
GI50 (K562; read-out: pGI50 (converted)): 6.31 µM
CC50 (K562; [8]): > 100 µM
TGI (K562; read-out: pTGI): > 100 µM
